The source made the active and inactive calls. The calls are words filed in the database; no cut-off is given here.
Assays:
Mus musculus [1] = assay: Induction of Nrf2-mediated GCLM gene expression in small intestine of C57BL/6 mouse at 50 mg/kg, po administered as single dose measured after 24 hrs by RT-PCR analysis related to control; assay type: functional
In short: (§1)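 Male C57BL/6 mice (7 weeks, AIN 76A diet; n=4) given a single 50 mg/kg oral gavage of compound, sulforaphane, or vehicle (10% DMSO + 10% Cremophor EL + 80% PBS). Small intestine harvested 24 h later; GCLM and NQO1 mRNA measured by TaqMan qRT-PCR with β-actin normalization.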

[2] = Cytotoxicity against human BEAS2B cells assessed as cell viability after 24 hrs by MTT assay; assay type: cell-based, BEAS-2B; set-up: concentration or dose not given beside the values; details: read-out: Activity
In short: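 Beas-2B cells treated with compound or DMSO vehicle (0.1%) for 24 h; MTT (5 mg/ml in serum-free medium) added for the last 4 h, formazan dissolved in DMSO after PBS wash, absorbance read at 570 nm. Viability also checked by trypan blue exclusion.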

[3] = target: T1, Nuclear factor erythroid 2-related factor 2 (Homo sapiens) (UniProt Q16236); assay: Induction of Nrf2-mediated GCLM gene expression in human BEAS2B cells at 10 uM after 16 hrs by RT-PCR analysis relative to untreated control; assay type: functional, cell-based
T1 sequence (whole entry): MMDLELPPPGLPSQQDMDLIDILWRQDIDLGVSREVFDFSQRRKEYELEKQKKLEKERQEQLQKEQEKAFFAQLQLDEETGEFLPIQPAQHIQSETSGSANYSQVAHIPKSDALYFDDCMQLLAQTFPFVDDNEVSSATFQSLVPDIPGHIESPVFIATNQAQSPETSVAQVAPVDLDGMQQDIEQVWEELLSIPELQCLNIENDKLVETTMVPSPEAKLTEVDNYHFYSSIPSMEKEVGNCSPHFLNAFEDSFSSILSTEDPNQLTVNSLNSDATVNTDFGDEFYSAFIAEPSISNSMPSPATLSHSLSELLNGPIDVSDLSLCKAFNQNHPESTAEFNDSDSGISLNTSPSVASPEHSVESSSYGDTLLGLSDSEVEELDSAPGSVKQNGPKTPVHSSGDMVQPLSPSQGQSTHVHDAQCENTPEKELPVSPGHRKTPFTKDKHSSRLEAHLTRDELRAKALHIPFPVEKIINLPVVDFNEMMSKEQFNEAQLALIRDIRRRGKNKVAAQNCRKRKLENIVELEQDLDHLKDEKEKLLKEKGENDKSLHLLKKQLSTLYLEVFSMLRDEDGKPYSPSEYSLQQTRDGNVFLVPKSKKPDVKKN
In short: (§2)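 Beas-2B cells (DMEM:F12, 10% FBS) plated 24 h, then exposed to 10 µM compound in DMSO (final ≤0.1%) for 16 h; sulforaphane as positive control. Total RNA extracted, reverse transcribed with random hexamers, GCLM and NQO1 mRNA quantified by TaqMan qRT-PCR, fold change vs DMSO. Representative of 3 independent experiments, quadruplicate wells.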

[4] = target: T1, Nuclear factor erythroid 2-related factor 2 (Homo sapiens); assay: Induction of Nrf2-mediated NQO1 gene expression in human BEAS2B cells at 10 uM after 16 hrs by RT-PCR analysis relative to untreated control; assay type: functional, cell-based; in short: as §2
Mus musculus [5] = assay: Induction of Nrf2-mediated NQO1 gene expression in small intestine of C57BL/6 mouse at 50 mg/kg, po administered as single dose measured after 24 hrs by RT-PCR analysis related to control; assay type: functional; in short: as §1

SMILES | Activity (Mus musculus [1]) | viability at 24 h [2] | fold change (FC) [3] | fold change (FC) [4] | Activity (Mus musculus [5])
COc1ccc(C(=O)/C=C/c2ccccc2C(F)(F)F)c(OC)c1OC | Active | 102% | 5.4 | 4.1 | Active
O=C(/C=C/c1ccccc1[N+](=O)[O-])c1ccccc1 |  |  | 2.1 | 1.6 | 
O=C(/C=C/c1cccc(C(F)(F)F)c1)c1ccccc1 |  |  | 3.1 | 2.8 | 
COc1ccc(C(=O)/C=C/c2ccccc2)cc1 |  |  | 1.9 | 2.8 | 
COc1cc(C(=O)/C=C/c2cccc(C(F)(F)F)c2)cc(OC)c1OC |  |  | 1.7 | 0.8 | 
COc1cc(C(=O)/C=C/c2ccc(C(F)(F)F)cc2)cc(OC)c1OC |  |  | 4.1 | 3.7 | 
COc1ccc(C(=O)/C=C/c2ccc(C(F)(F)F)cc2)c(OC)c1 |  | 92.6% | 5 | 4.8 | 
COc1ccc(C(=O)/C=C/c2cccc(C(F)(F)F)c2)c(OC)c1 |  |  | 4.6 | 4 | 
COc1cccc(OC)c1C(=O)/C=C/c1ccccc1[N+](=O)[O-] |  | 75.8% | 4.1 | 3.7 | 
COc1ccccc1C(=O)/C=C/c1ccc(C(F)(F)F)cc1 |  | 91% | 4.3 | 5.4 | 
COc1ccc(C(=O)/C=C/c2cccc(C(F)(F)F)c2)cc1OC |  |  | 4.1 | 2.9 | 
COc1cc(OC)cc(C(=O)/C=C/c2ccccc2)c1 |  |  | 3 | 2.4 | 
COc1ccccc1C(=O)/C=C/c1ccccc1 |  |  | 3.6 | 3.2 | 
COc1cc(OC)c(C(=O)/C=C/c2ccc(C(F)(F)F)cc2)c(OC)c1 |  |  | 2.4 | 2.4 | 
COc1ccc(C(=O)/C=C/c2ccc(C(F)(F)F)cc2)c(OC)c1OC |  | 100% | 4.1 | 3.9 | 
COc1ccc(C(=O)/C=C/c2ccccc2)cc1OC |  |  | 2.3 | 2.5 | 
COc1ccc(OC)c(C(=O)/C=C/c2ccc(C(F)(F)F)cc2)c1 |  | 91.6% | 4.1 | 4 | 
COc1cccc(C(=O)/C=C/c2ccccc2)c1 |  |  | 1.5 | 2.4 | 
COc1ccc(C(=O)/C=C/c2ccccc2[N+](=O)[O-])cc1OC |  |  | 2.3 | 2.7 | 
COc1ccc(C(=O)/C=C/c2ccc(C(F)(F)F)cc2)cc1 |  | 104% | 3.5 | 4.6 | 
COc1ccc(C(=O)/C=C/c2ccccc2[N+](=O)[O-])c(OC)c1OC |  |  | 2.9 | 3.3 | 
COc1cc(OC)c(C(=O)/C=C/c2ccccc2C(F)(F)F)c(OC)c1 | Active | 145% | 4.4 | 4.3 | Active
COc1cccc(OC)c1C(=O)/C=C/c1ccc(C(F)(F)F)cc1 |  |  | 1.4 | 0.6 | 
O=C(/C=C/c1ccc(C(F)(F)F)cc1)c1ccccc1 |  |  | 3.1 | 2.9 | 
COc1ccc(C(=O)/C=C/c2cccc(C(F)(F)F)c2)cc1 |  |  | 2.7 | 2.8 | 
COc1ccc(OC)c(C(=O)/C=C/c2cccc(C(F)(F)F)c2)c1 |  |  | 1.8 | 0.8 | 
COc1cc(C(=O)/C=C/c2ccccc2C(F)(F)F)cc(OC)c1OC |  |  | 3 | 3.1 | 
COc1ccc(C(=O)/C=C/c2ccccc2C(F)(F)F)cc1OC |  |  | 4.3 | 2.7 | 
COc1ccc(C(=O)/C=C/c2cccc(C(F)(F)F)c2)c(OC)c1OC |  |  | 3.6 | 3.2 | 
